Compounds with a hit are over-represented: about 2.3% of the library has one in this group of screens.
TAAR1 agonist – human TAAR1 agonists, primary screen, Fluo-8 calcium fluorescence, CHO RD-HGA16 cells | vehicle wells 0%, saturating PEA agonist 100% | 0.99% of 360,000 active | AID 624467, 2012 | Trace amine-associated receptor 1 (Homo sapiens), Q96RJ0 | activation, % at 3 µM;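 active = activation above the mean activation of all test compounds in the run plus 3 SD, cut at about 38% in these data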
Target sequence (Q96RJ0 whole entry, looked up): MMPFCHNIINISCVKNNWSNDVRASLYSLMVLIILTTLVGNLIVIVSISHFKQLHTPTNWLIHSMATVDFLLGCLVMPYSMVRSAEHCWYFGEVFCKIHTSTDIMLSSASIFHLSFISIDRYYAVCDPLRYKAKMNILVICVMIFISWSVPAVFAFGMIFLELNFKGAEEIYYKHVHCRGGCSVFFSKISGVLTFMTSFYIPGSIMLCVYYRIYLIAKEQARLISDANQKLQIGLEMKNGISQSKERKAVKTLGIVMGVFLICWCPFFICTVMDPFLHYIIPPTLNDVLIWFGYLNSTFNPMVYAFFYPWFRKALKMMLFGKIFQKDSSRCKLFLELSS
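System: CHO RD-HGA16 cells carrying human TAAR1 plus Gα16; Incubation: 17-24 h seeding, 75 min 37 °C dye, 30 min RT; Measured by: Fluo-8 fluorescence, 5 s baseline then 140 s kinetic read; Control set: DMSO and PEA EC100; Replication: single well for each compound.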
TAAR1 antag – human TAAR1 antagonists, primary screen, Fluo-8 calcium fluorescence, CHO RD-HGA16 cells. 1.5% of 360,000 active. Trace amine-associated receptor 1 (Homo sapiens), Q96RJ0. antagonist. inhibition, % at 3 µM;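 active = inhibition above a per-plate cutoff, the mean inhibition of test compounds on that plate plus 3 SD, cut at about 49% in these data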;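 also: 0% = DMSO plus EC80 beta-PEA response and 100% = DMSO alone without agonist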
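System: CHO RD-HGA16 cells bearing hTAAR1. Reagent: EC80 β-phenethylamine stimulus. Schedule: seeding 17-24 h prior, 75-min 37 °C, 30-min RT dye loading. Signal: Fluo-8 intracellular calcium dye fluorescence, real-time kinetic reads. Read-out: % inhibition from peak post-agonist over basal fluorescence ratio. Benchmarks: vehicle wells and EC80 agonist wells. Replicates: n of 1.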
V1aR counter – agonists of human V1a receptor, primary screen, counter-screen for OXTR agonist project, fluorescence, CHO-V1R cells; 0.25% of 320,000 active; Vasopressin V1a receptor (Homo sapiens), P37288; activation, % at 3 µM; Fluo-8 calcium fluorescence, agonist mode; 0% DMSO, 100% 3 nM vasopressin;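 active = activation above the mean activation of all tested compounds plus 3 SD, per screening run, cut at about 20% in these data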;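 also: signal is peak over basal fluorescence ratio across a 100 second FLIPR read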
OXTR ag – human OXTR agonists, primary screen, fluorescence, CHO-OTR cells, Fluo-8 calcium | Oxytocin receptor (Homo sapiens), P30559 | Fluo-8 calcium fluorescence; normalized: DMSO 0%, oxytocin 100% | activation, % at 3 µM | 0.32% of 320,000 active | AID 2435, 2010;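 active = activation above the mean of all tested compounds plus 3 SD, cutoff set per screening run, cut at about 20% in these data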;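 also: peak over basal fluorescence ratio from a 100 s FLIPR kinetic read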
Target sequence (P30559 whole entry, looked up): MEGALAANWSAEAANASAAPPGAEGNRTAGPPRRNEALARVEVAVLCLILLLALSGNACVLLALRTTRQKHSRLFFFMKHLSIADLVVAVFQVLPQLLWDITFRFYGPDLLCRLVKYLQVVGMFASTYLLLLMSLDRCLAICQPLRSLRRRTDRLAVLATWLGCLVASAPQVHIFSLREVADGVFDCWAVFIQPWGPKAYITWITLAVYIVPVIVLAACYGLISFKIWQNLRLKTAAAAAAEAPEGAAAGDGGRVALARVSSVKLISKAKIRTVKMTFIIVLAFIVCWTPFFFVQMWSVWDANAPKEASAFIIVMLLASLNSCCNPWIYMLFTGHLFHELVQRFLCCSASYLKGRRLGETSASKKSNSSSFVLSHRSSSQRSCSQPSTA
OXTR potentiate – human OXTR potentiators, primary screen, fluorescence, CHO-OTR cells, Fluo-8 calcium. Oxytocin receptor (Homo sapiens), P30559. Fluo-8 calcium fluorescence, potentiator mode; 0% = oxytocin EC15, 100% = EC100. activation, % at 3 µM. 0.061% of 320,000 active. AID 2445, 2010;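 active = activation above that plate's cutoff, the mean activation of tested compounds plus 3 SD, cut at about 6.6% in these data, passing the limit was not always enough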;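 also: 100% uses oxytocin at 75 nM as the full agonist control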
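test system = CHO-OTR cells, human receptor | compound = single-point 3.0 µM | schedule = 6 min compound pre-incubation at room temperature, 100 s kinetic read | signal = Fluo-8 no-wash calcium dye fluorescence, excitation 470-495 nm, emission 515-575 nm | repeats = single well per compound, singlicate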
TAAR1 nonsel count – nonselective antagonists in TAAR1 counter-screen cells, counter-screen for hTAAR1 antagonist project, cell-based, fluorescence, calcium. 77% of 2,400 active. counterscreen cell line, antagonist mode. shares compounds with TAAR1 antag. AID 651780, 2012. inhibition, % at 3 µM; in the data active = inhibition above about 22%;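 also: CHO-Ga16 host cells stimulated with ATP at an EC80 level; 0% = agonist EC80 plus vehicle and 100% = vehicle without agonist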
TAAR1 antag conf – human TAAR1 antagonists, retest of hits, confirmation, cell-based, fluorescence. shares compounds with TAAR1 antag. TAAR1-expressing cells, fluorescence antagonist read-out. inhibition, % at 3 µM. 40% of 2,400 active; in the data active = inhibition above about 49%;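 also: CHO-Ga16 host cells challenged with agonist PEA near its EC80; 0% = agonist at EC80 plus vehicle and 100% = vehicle with no agonist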
Ga16 nonsel ag – calcium activation in Ga16-expressing cells, counter-screen for TAAR1 antagonist project, cell-based, fluorescence | agonist counterscreen | activation, % at 3 µM | 18% of 2,400 active | shares compounds with TAAR1 antag | AID 651953, 2012; in the data active = activation above about 12%;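 also: 0% = vehicle wells and 100% = saturating stimulus response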
TAAR1 ag count – TAAR1 activation by candidate antagonists – cell-based, fluorescence, counter-screen for TAAR1 antagonist project | AID 651955, 2012 | hTAAR1 cell line, agonist mode | activation, % at 3 µM | 2% of 2,400 active | shares compounds with TAAR1 antag; in the data active = activation above about 37%;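 also: CHO cells stably expressing TAAR1 with calcium dye readout; 0% = DMSO vehicle and 100% = full agonist response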
Numbers without * were called inactive.

What do the screens show for `Brc1ccc(-c2nc(N/N=C/c3cccnc3)c3ccccc3n2)cc1`?
TAAR1 agonist: 15; TAAR1 antag: 78*; V1aR counter: 1; OXTR ag: 0; OXTR potentiate: -16; TAAR1 nonsel count: 31*; TAAR1 antag conf: 49*; Ga16 nonsel ag: 7; TAAR1 ag count: 4

What do the screens show for `O=C(Nc1c(F)c(F)c(F)c(F)c1F)OC[C@@H]1CSCCS(=O)(=O)N1`?
TAAR1 agonist: 3; TAAR1 antag: -4

How did Cc1ccc(C(C(=O)NC2CCCC2)N(Cc2ccc3c(c2)OCO3)C(=O)Cc2cccs2)cc1 (centres undefined) do in these assays?
TAAR1 agonist: 10; TAAR1 antag: 66*; V1aR counter: 1; OXTR ag: -2; OXTR potentiate: -22; TAAR1 nonsel count: 26*; TAAR1 antag conf: 56*; Ga16 nonsel ag: 9; TAAR1 ag count: 12

What do the screens show for `CCC(NC(=O)Cc1c(C)c2cc3c(cc2oc1=O)OC(C)(C)CC3)C(=O)O` (centres undefined)?
TAAR1 agonist: 3; TAAR1 antag: -4; V1aR counter: 3; OXTR ag: 0; OXTR potentiate: -2

How did CCOC(=O)C1CCN(C(=O)c2cccnc2Oc2ccc(Cl)cc2)CC1 do in these assays?
TAAR1 agonist: 3; TAAR1 antag: -25; V1aR counter: 5; OXTR ag: 3; OXTR potentiate: -9

How did CCOC(=O)c1cnc2ccc(OCC)cc2c1N1CCN(C)CC1 do in these assays?
TAAR1 agonist: -1; TAAR1 antag: 11; V1aR counter: 1; OXTR ag: -1; OXTR potentiate: -2

How did CSc1ccccc1NC(=O)CN1CC(C)OC(C)C1 (centres undefined) do in these assays?
TAAR1 agonist: 1; TAAR1 antag: 20; V1aR counter: 0; OXTR ag: 0; OXTR potentiate: -1

What do the screens show for `CCOC(=O)C(C#N)(Cc1ccc2ccccc2n1)Cc1ccc2ccccc2n1`?
TAAR1 agonist: 11; TAAR1 antag: 64*; TAAR1 nonsel count: 30*; TAAR1 antag conf: 44; Ga16 nonsel ag: 8; TAAR1 ag count: 5

What do the screens show for `Brc1ccc(CSc2ccc3nnc(-c4cccnc4)n3n2)cc1`?
TAAR1 agonist: 7; TAAR1 antag: 60*; V1aR counter: 3; OXTR ag: -1; OXTR potentiate: -4; TAAR1 nonsel count: 25*; TAAR1 antag conf: 39; Ga16 nonsel ag: 9; TAAR1 ag count: 13

What do the screens show for `Cc1ccc(NC(=O)c2ccc(CNS(=O)(=O)c3cccc(C(F)(F)F)c3)cc2)cc1`?
TAAR1 agonist: 4; TAAR1 antag: -10; V1aR counter: 0; OXTR ag: -1; OXTR potentiate: -10

What do the screens show for `COc1ccc(OC)c(CNS(=O)(=O)c2ccccc2Br)c1`?
TAAR1 agonist: 1; TAAR1 antag: -8

How did Cc1ccc(-c2ccc(/C=C3\C(=O)ON=C3c3ccccc3)o2)c([N+](=O)[O-])c1 do in these assays?
TAAR1 agonist: 21; TAAR1 antag: 65*; V1aR counter: -1; OXTR ag: -1; OXTR potentiate: -4; TAAR1 nonsel count: 78*; TAAR1 antag conf: 81*; Ga16 nonsel ag: 24*; TAAR1 ag count: 28

Results for COc1cc(/C=N/Nc2nc(-c3ccc(S(=O)(=O)N(C)C)cc3)cs2)ccc1O ?
TAAR1 agonist: 17; TAAR1 antag: 69*; V1aR counter: 3; OXTR ag: 4; OXTR potentiate: -27; TAAR1 nonsel count: 30*; TAAR1 antag conf: 43; Ga16 nonsel ag: 11; TAAR1 ag count: 13

How did CCN=C(NCC)SC1CC(=O)N(c2ccc(OCC)cc2)C1=O (centres undefined) do in these assays?
TAAR1 agonist: 16; TAAR1 antag: 86*; V1aR counter: 3; OXTR ag: 0; OXTR potentiate: -7; TAAR1 nonsel count: 28*; TAAR1 antag conf: 51*; Ga16 nonsel ag: 11; TAAR1 ag count: 11

How did C[C@H](NC(=O)c1nc[nH]c1C(=O)NCC(=O)OCc1ccccc1)C(=O)OCc1ccccc1 do in these assays?
TAAR1 agonist: 12; TAAR1 antag: 71*; V1aR counter: 0; OXTR ag: -2; OXTR potentiate: -10; TAAR1 nonsel count: 36*; TAAR1 antag conf: 62*; Ga16 nonsel ag: 6; TAAR1 ag count: 6

What do the screens show for `Cc1noc(C)c1CSCC(=O)Nc1nc(-c2ccc(F)c(F)c2)cs1`?
TAAR1 agonist: 10; TAAR1 antag: 82*; V1aR counter: 5; OXTR ag: 1; OXTR potentiate: -16; TAAR1 nonsel count: 49*; TAAR1 antag conf: 58*; Ga16 nonsel ag: 9; TAAR1 ag count: 4

How did CCOC(=O)c1cc(-c2ccccc2)n(CC2CC(c3ccc(OC)cc3)=NO2)n1 (centres undefined) do in these assays?
TAAR1 agonist: 14; TAAR1 antag: 75*; V1aR counter: 1; OXTR ag: 4; OXTR potentiate: -17; TAAR1 nonsel count: 30*; TAAR1 antag conf: 51*; Ga16 nonsel ag: 7; TAAR1 ag count: 8

How did CSc1sccc1/C=C(/C#N)C(=O)c1ccco1 do in these assays?
TAAR1 agonist: 3; TAAR1 antag: 50*; V1aR counter: 2; OXTR ag: 2; OXTR potentiate: -3; TAAR1 nonsel count: 33*; TAAR1 antag conf: 57*; Ga16 nonsel ag: 7; TAAR1 ag count: 10

What do the screens show for `COc1ccc(-c2cc(C(=O)N3CCN(c4ccccc4O)CC3)c3ccccc3n2)cc1OC`?
TAAR1 agonist: 11; TAAR1 antag: 74*; V1aR counter: 0; OXTR ag: -2; OXTR potentiate: -6; TAAR1 nonsel count: 26*; TAAR1 antag conf: 46; Ga16 nonsel ag: 8; TAAR1 ag count: 6

Results for Cc1ccc(F)cc1NC(=O)COC(=O)COc1ccc(C#N)cc1 ?
TAAR1 agonist: 6; TAAR1 antag: -17; V1aR counter: 0; OXTR ag: 0; OXTR potentiate: -5

Bioassay records deposited in PubChem BioAssay by The Scripps Research Institute Molecular Screening Center.
